Assay results published in ChEMBL document CHEMBL1148634 (J Med Chem, 2006).
Calls of active or inactive are those of the source. The calls are words filed in the database; no cut-off is given here.

Assays:
Melanophore [1] = test: Potency for pigment aggregation in Xenopus laevis melanophore at 10 uM relative to melatonin; format: functional
[2] = target: T1, Melatonin receptor type 1B (Homo sapiens, UniProt P49286); test: Displacement of 2-[125I]iodomelatonin from human recombinant MT2 receptor expressed in NIH3T3 cells; format: cell-based
T1 sequence (P49286 whole entry): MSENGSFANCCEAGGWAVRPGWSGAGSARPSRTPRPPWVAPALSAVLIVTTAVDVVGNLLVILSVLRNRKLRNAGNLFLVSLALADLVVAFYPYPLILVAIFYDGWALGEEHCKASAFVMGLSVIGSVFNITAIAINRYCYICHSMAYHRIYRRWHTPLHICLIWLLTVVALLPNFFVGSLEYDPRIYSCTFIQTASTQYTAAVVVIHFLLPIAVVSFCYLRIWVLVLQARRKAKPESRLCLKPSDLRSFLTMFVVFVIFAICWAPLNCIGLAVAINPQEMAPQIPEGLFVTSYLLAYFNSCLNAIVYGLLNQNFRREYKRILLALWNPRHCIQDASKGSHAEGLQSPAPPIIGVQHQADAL

Melanophore [3] = test: Antagonist activity in Xenopus laevis melanophore assessed as potency for pigment aggregation; format: functional, cell-based
How it was run: (§1)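 Antagonism of the pigment aggregation response was tested on a clonal Xenopus laevis melanophore line.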

Melanophore [4] = test: Agonist activity in Xenopus laevis melanophore assessed as potency for pigment aggregation; format: functional, cell-based
How it was run: (§2)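 A clonal Xenopus laevis melanophore line was grown in 96-well plates, and medium was switched to 0.7 × L-15 18 h before testing. Initial absorbance at 630 nm was read, analogue was added, and final absorbance was read after 60 min. Response was the fractional change 1 − (Af/Ai).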

[5] = target: T2, Melatonin receptor type 1A (Homo sapiens, UniProt P48039); test: Displacement of 2-[125I]iodomelatonin from human recombinant MT1 receptor expressed in NIH3T3 cells; format: cell-based
T2 sequence (P48039 whole entry): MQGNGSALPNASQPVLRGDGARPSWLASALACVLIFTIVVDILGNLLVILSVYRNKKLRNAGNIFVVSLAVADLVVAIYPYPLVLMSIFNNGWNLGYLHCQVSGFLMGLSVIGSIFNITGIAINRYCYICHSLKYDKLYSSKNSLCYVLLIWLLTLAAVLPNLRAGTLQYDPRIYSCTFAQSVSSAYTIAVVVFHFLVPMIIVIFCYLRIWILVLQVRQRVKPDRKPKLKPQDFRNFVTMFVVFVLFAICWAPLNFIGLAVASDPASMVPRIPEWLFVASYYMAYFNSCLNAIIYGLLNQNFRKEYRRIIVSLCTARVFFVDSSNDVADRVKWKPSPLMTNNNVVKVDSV

Melanophore [6] = test: Agonist activity in Xenopus laevis melanophore assessed as potency for pigment aggregation at 10 uM; format: functional, cell-based; how it was run: as §2
Melanophore [7] = test: Antagonist activity in Xenopus laevis melanophore assessed as potency for pigment aggregation at 10 uM; format: functional, cell-based; how it was run: as §1
[8] = target: T3, Melatonin receptor type 1B (Homo sapiens) (UniProt P49286); test: Activity at MT2 receptor expressed in NIH3T3 cells assessed as inhibition of forskolin-stimulated cAMP synthesis; format: functional, cell-based; details: filed as agonist
T3 sequence (whole entry): T1 sequence (P49286 whole entry)
How it was run: (§3)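 NIH 3T3 cells stably expressing cloned human MT1 or MT2 receptors were pretreated with IBMX (25 µM, 10 min), then given forskolin (1 µM, 10 min) with or without test agent. Cyclic AMP was measured in duplicate by radioimmunoassay for each cell sample. Data are mean ± SEM of quadruplicate cell samples.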

[9] = target: T2, Melatonin receptor type 1A; test: Activity at MT1 receptor expressed in NIH3T3 cells assessed as inhibition of forskolin-stimulated cAMP synthesis; format: functional, cell-based; details: filed as agonist; how it was run: as §3
[10] = target: T2, Melatonin receptor type 1A; test: Activity at MT1 receptor expressed in NIH3T3 cells assessed as inhibition of forskolin-stimulated cAMP synthesis at 10 uM; format: functional, cell-based; how it was run: as §3
[11] = target: T2, Melatonin receptor type 1A; test: Activity at MT1 receptor expressed in NIH3T3 cells assessed as inhibition of […] cAMP synthesis at 10 uM; format: functional, cell-based; details: filed as antagonist
How it was run: (§4)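 Antagonism was tested in NIH 3T3 cells expressing human MT1. […] Cyclic AMP was measured in duplicate by radioimmunoassay. Data are mean ± SEM of quadruplicate cell samples.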

[12] = target: T2, Melatonin receptor type 1A; test: Activity at MT1 receptor expressed in NIH3T3 cells assessed as inhibition of forskolin-stimulated cAMP synthesis at 1 uM; format: functional, cell-based; how it was run: as §3
[13] = target: T2, Melatonin receptor type 1A; test: Activity at MT1 receptor expressed in NIH3T3 cells assessed as inhibition of […] cAMP synthesis; format: functional, cell-based; details: filed as antagonist; how it was run: as §4
[14] = Xenopus laevis, Melanophore, read-out: EC50

Row | Ki [2] [nM] | IC50 (Melanophore [3]) [nM] | EC50 (Melanophore [4]; [14]) [nM] | Ki [5] [nM] | Structure (SMILES) | Activity (Melanophore [7]) | further results
1 | 4.4 | 826 | 980 | 34 | CCC(=O)NCC1(c2cn(C)c3ccc(OC)cc23)CCC1 |  | Activity (Melanophore [1]): 20%
2 | 257 | 1180 |  | 468 | COc1ccc2c(c1)c(C1(CNC(=O)C3CC3)CCCC1)cn2C |  | Activity (Melanophore [6]): inactive
3 | 39 |  | 6.8 | 86 | CCC(=O)NCC1(c2cn(C)c3ccc(OC)cc23)CC1 | inactive | 
4 | 3.3 |  | 1.67 | 8.2 | COc1ccc2[nH]cc(C3(CNC(C)=O)CCC3)c2c1 | inactive | 
5 | 102 | 811 |  | 302 | CCC(=O)NCC1(c2cn(C)c3ccc(OC)cc23)CCCC1 |  | Activity (Melanophore [6]): inactive
6 | 3770 | > 10000 |  | 714 | COc1ccc2c(c1)c(C1(CNC(=O)C3CCC3)CCC1)cn2C |  | EC50 (Melanophore [4]; melanophore): Not Active; Activity (Melanophore [6]): inactive
7 | 66.1 | 628 |  | 148 | COc1ccc2c(c1)c(C1(CNC(C)=O)CCCC1)cn2C |  | Activity (Melanophore [6]): inactive
8 | 1440 | 3440 |  | 617 | Cn1cc(C2(CNC(=O)C3CC3)CCC2)c2ccccc21 |  | EC50 (Melanophore [4]; melanophore): Not Active
9 | 62.2 | > 10000 |  | 493 | COc1ccc2[nH]cc(C3(CNC(=O)C4CCC4)CCC3)c2c1 |  | Activity (Melanophore [6]): inactive
10 | 407 | 1770 |  | 479 | COc1ccc2c(c1)c(C1(CNC(=O)C3CCC3)CCCC1)cn2C |  | Activity (Melanophore [6]): inactive
11 | 1740 | 3030 |  | 724 | CCCC(=O)NCC1(c2cn(C)c3ccccc23)CCC1 |  | EC50 (Melanophore [4]; melanophore): Not Active
12 | 1260 | 1250 |  | 2190 | CC(=O)NCC1(c2cn(C)c3ccccc23)CCC1 |  | EC50 (Melanophore [4]; melanophore): Not Active
13 | 90 |  | 10.5 | 176 | COc1ccc2c(c1)c(C1(CNC(C)=O)CC1)cn2C | inactive | 
14 | 1050 | 1150 |  | 1510 | CCC(=O)NCC1(c2cn(C)c3ccccc23)CCC1 |  | EC50 (Melanophore [4]; melanophore): Not Active
15 | 28.9 | 2500 |  | 57.8 | COc1ccc2[nH]cc(C3(CNC(=O)C4CC4)CCC3)c2c1 |  | Activity (Melanophore [6]): inactive
16 | 138 | 2070 |  | 307 | COc1ccc2c(c1)c(C1(CNC(=O)C3CC3)CCC1)cn2C |  | Activity (Melanophore [6]): inactive
17 | 7.5 |  | 1.7 | 212 | CCCC(=O)NCC1(c2cn(C)c3ccc(OC)cc23)CC1 | inactive | Activity [8]: Agonist; Activity [9]: Agonist
18 | 72 | 637 | 1010 | 483 | COc1ccc2c(c1)c(C1(CNC(C)=O)CCC1)cn2C |  | Activity (Melanophore [1]): 8%
19 | 85.1 | 1640 |  | 589 | CCCC(=O)NCC1(c2cn(C)c3ccc(OC)cc23)CCCC1 |  | Activity [10]: inactive; Activity [11]: Antagonist; Activity (Melanophore [6]): inactive
20 | 57.4 |  | 2.56 | 116 | CCCC(=O)NCC1(c2c[nH]c3ccc(OC)cc23)CCC1 | inactive | Activity [8]: Agonist; Activity [9]: Agonist
21 | 0.86 |  | 2 | 10.6 | CCCC(=O)NCC1(c2cn(C)c3ccc(OC)cc23)CCC1 | inactive | Activity (Melanophore [1]): 92%; Activity [12]: inactive; Activity [13]: Antagonist
22 | 32 |  | 0.99 | 65.7 | CCC(=O)NCC1(c2c[nH]c3ccc(OC)cc23)CCC1 | inactive | 

The remaining lines, values behind:

Row | Structure (SMILES) | Ki [2] [nM] | IC50 (Melanophore [3]) [nM] | EC50 (Melanophore [4]; [14]) [nM] | Ki [5] [nM] | Activity (Melanophore [7]) | further results
23 | CCCC(=O)NCC(C)(C)c1cn(C)c2ccc(OC)cc12 | 0.74 |  | 1 | 8.51 | inactive | Activity [8]: Agonist; Activity [9]: Agonist
24 | COc1ccc2c(c1)c(C(C)CNC(C)=O)cn2C (stereo in doubt; 6a) [listing 1 of 2 here] |  |  |  |  | inactive | 
25 | COc1ccc2[nH]cc(C(C)(C)CNC(C)=O)c2c1 | 2.75 |  | 0.0072 | 1.12 | inactive | Activity [8]: Agonist; Activity [9]: Agonist
26 | CCC(=O)NCC(C)c1cn(C)c2ccc(OC)cc12 (configuration not stated) | 1.02 |  | 3.72 | 4.9 | inactive | 
27 | COc1ccc2c(c1)c(C(C)(C)CNC(C)=O)cn2C | 1.29 |  | 6.31 | 11.5 | inactive | 
28 | COc1ccc2c(c1)c(C(C)CNC(C)=O)cn2C (stereo in doubt; 6a) [listing 2 of 2 here] | 0.41 |  |  |  |  | EC50 (Melanophore [4]; melanophore, read-out: EC50): 1.72 nM
29 | COc1ccc2[nH]cc(C(C)CNC(C)=O)c2c1 (configuration not stated) | 2.94 |  | 0.049 | 1.67 | inactive | 
30 | COc1ccc2c(c1)c(C(C)(C)CNC(=O)C1CCC1)cn2C | 33.1 |  | 57.5 | 170 | inactive | 
31 | CCC(=O)NCC(C)(C)c1cn(C)c2ccc(OC)cc12 | 1.15 |  | 1.26 | 6.03 | inactive | 
32 | COc1ccc2c(c1)c(C(C)CNC(C)=O)cn2C (stereo in doubt; (-)6a) [listing 1 of 2 here] | 0.27 |  |  |  |  | EC50 (Melanophore [4]; melanophore, read-out: EC50): 10.8 nM
33 | COc1ccc2c(c1)c(C(C)CNC(C)=O)cn2C (single isomer, unassigned; (+)) [listing 1 of 2 here] | 0.5 |  |  |  |  | EC50 (Melanophore [4]; melanophore, read-out: EC50): 0.98 nM
34 | CCCC(=O)NCC(C)c1cn(C)c2ccc(OC)cc12 (configuration not stated) | 0.47 |  | 1 | 4.27 | inactive | 
35 | COc1ccc2c(c1)c(C(C)CNC(C)=O)cn2C (stereo in doubt; (-)6a) [listing 2 of 2 here] |  |  |  |  | inactive | 
36 | COc1ccc2c(c1)c(C(C)CNC(C)=O)cn2C (single isomer, unassigned; (+)) [listing 2 of 2 here] |  |  |  |  | inactive | 
37 | COc1ccc2[nH]cc(CCNC(C)=O)c2c1 [MELATONIN] |  |  | 0.063 |  | inactive | 
